Reference: publication PMC6044901 (ACS Omega, 2018)
Values belong to the molecule of their own block, whether it stands above or below them.

What was measured:
[1] = iv; cited from earlier work
[2] = PK after iv injection in mice; format: in vivo; details: iv 1 mg/kg, GLP-1 ELISA, T1/2 elim unavailable
In short: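 Male ICR mice, 6 weeks old, n = 3, given a single iv injection: 1 mg/kg as GLP-1 peptide-equivalent weight for screening, or 300 nmol/kg. Tail-vein blood taken at 0, 12, 24, 48, 72, 96, 120 and 144 h; plasma stored at −80 °C. Active GLP-1 ELISA with a four-parameter logistic standard curve. Half-life computed; mean of three measurements.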

[3] = PK after sc injection in mice; format: in vivo; details: male, Crl:CD1 (ICR), mouse, plasma, 100 nmol/kg
In short: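 Male ICR mice, 6 weeks old, n = 3, given a single sc injection: test compound at 100 or 300 nmol/kg, or liraglutide at 100 nmol/kg. Tail-vein plasma sampled at 0–144 h (0, 12, 24, 48, 72, 96, 120, 144 h) and stored at −80 °C. Active GLP-1 ELISA with a four-parameter logistic fit. Bioavailability from sc and iv dosing run in parallel.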

[4] = nonhuman primate; cited from earlier work

Molecule: Glucagon-like peptide-1 [GLP-1]
- half-life (T1/2 elim) injected intravenously [1]: ≤ 2 min

- plasma immunoreactive GLP-1 level at 48 h after iv injection [2]: below the detection limit
- MRT [3]: 15.5 h
Molecule: CCCCCCCCCCCCCCCC(=O)N[C@@H](CCC(=O)NCCCC[C@H](NC(=O)[C@H](C)NC(=O)[C@H](C)NC(=O)[C@H](CCC(N)=O)NC(=O)CNC(=O)[C@H](CCC(=O)O)NC(=O)[C@H](CC(C)C)NC(=O)[C@H](Cc1ccc(O)cc1)NC(=O)[C@H](CO)NC(=O)[C@H](CO)NC(=O)[C@@H](NC(=O)[C@H](CC(=O)O)NC(=O)[C@H](CO)NC(=O)[C@@H](NC(=O)[C@H](Cc1ccccc1)NC(=O)[C@@H](NC(=O)CNC(=O)[C@H](CCC(=O)O)NC(=O)[C@H](C)NC(=O)[C@@H](N)Cc1cnc[nH]1)[C@@H](C)O)[C@@H](C)O)C(C)C)C(=O)N[C@@H](CCC(=O)O)C(=O)N[C@@H](Cc1ccccc1)C(=O)N[C@H](C(=O)N[C@@H](C)C(=O)N[C@@H](Cc1c[nH]c2ccccc12)C(=O)N[C@@H](CC(C)C)C(=O)N[C@H](C(=O)N[C@@H](CCCNC(=N)N)C(=O)NCC(=O)N[C@@H](CCCNC(=N)N)C(=O)NCC(=O)O)C(C)C)[C@@H](C)CC)C(=O)O [liraglutide, reference compound]

B1: 99 kDa HPN-conjugated G-CSF: 99 kDa heparosan-conjugated G-CSF, ref 39 (conjugate, UniProt P09919 31-207, looked up)
Granulocyte …: TPLGPASSLPQSFLLKCLEQVRKIQGDGAALQEKLVSECATYKLCHPEELVLLGHSLGIPWAPLSSCPSQALQLAGCLSQLHSGLFLYQGLLQALEGISPELGPTLDTLQLDVADFATTIWQQMEELGMAPALQPTQGAMPAFASAFQRRAGGVLVASHLQSFLEVSYRVLRHLAQP
modifications: 99 kDa heparosan conjugate
- T1/2 elim [4]: 190 h
